Reference: ChEMBL document CHEMBL4613270, “Structure-Activity Relationship Study Enables the Discovery of a Novel Berberine Analogue as the RXRα Activator to Inhibit Colon Cancer” (J Med Chem, 2020)
The source made the active and inactive calls. The calls are words filed in the database; no cut-off is given here.

Columns and labels:
[1] = test system: HCT-116; assay: Inhibition of cell proliferation of human HCT116 cells at 30 to 60 uM incubated for 15 hrs by EdU assay; assay type: functional, cell-based
Outline: (§1)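 Colon cancer cells treated for 15 h. Proliferation measured in 96-well plates using an EdU incorporation kit, with cells examined under a fluorescence microscope.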

[2] = test system: SW-620; assay: Inhibition of cell proliferation of human SW620 cells at 40 to 80 uM incubated for 15 hrs by EdU assay; assay type: functional, cell-based; outline: as §1
[3] = target: T1, Retinoic acid receptor RXR-alpha (Homo sapiens) (UniProt P19793); assay: Activation of RXRalpha in human KM12C cells assessed as […] protein expression at 25 to 50 uM incubated for 15 hrs by Western blot analysis; assay type: cell-based
T1 sequence (whole entry): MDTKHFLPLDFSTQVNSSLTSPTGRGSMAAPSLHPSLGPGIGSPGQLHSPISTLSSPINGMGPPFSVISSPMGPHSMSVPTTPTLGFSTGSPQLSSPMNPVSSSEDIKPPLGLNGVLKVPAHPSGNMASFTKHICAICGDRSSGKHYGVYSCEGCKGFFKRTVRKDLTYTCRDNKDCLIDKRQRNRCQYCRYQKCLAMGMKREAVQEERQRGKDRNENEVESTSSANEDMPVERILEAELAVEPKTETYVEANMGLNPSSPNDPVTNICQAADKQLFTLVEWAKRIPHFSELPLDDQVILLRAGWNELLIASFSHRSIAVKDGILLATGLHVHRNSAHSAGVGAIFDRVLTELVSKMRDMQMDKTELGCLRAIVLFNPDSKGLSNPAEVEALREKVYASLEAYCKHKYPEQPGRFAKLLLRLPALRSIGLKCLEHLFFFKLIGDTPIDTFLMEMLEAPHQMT

[4] = target: T1, Retinoic acid receptor RXR-alpha (Homo sapiens); assay: Activation of RXRalpha in human HCT116 cells assessed as […] protein expression at 30 to 60 uM incubated for 15 hrs by Western blot analysis; assay type: cell-based; details: HCT-116
[5] = target: T1, Retinoic acid receptor RXR-alpha (Homo sapiens); assay: Activation of RXRalpha in human SW620 cells assessed as […] in PCNA protein expression at 40 to 80 uM incubated for 15 hrs by Western blot analysis; assay type: cell-based; details: SW-620
[6] = target: T1, Retinoic acid receptor RXR-alpha (Homo sapiens); assay: Activation of RXRalpha in human KM12C cells assessed as increase transactivational activity on RXRE at 25 to 50 uM incubated for 15 hrs by luciferase reporter gene assay; assay type: cell-based
Outline: (§2)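 Endogenous RXRα transactivation on an RXRE luciferase reporter, lipofection-transfected; compound added 20 h post-transfection for 15 h; lysis in passive lysis buffer at 4 °C, 1 h; firefly and Renilla luciferase activities read by dual-luciferase assay.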

[7] = target: T1, Retinoic acid receptor RXR-alpha (Homo sapiens); assay: Activation of RXRalpha in human SW620 cells assessed as increase transactivational activity on RXRE at 40 to 80 uM incubated for 15 hrs by luciferase reporter gene assay; assay type: cell-based; details: SW-620; outline: as §2
[8] = test system: KM12C; assay: Inhibition of cell proliferation of human KM12C cells up to 100 uM in presence of RXRalpha shRNA incubated for 15 hrs by MTT assay; assay type: functional, cell-based
Outline: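 KM12C cells were transfected with control or RXRα-targeting shRNA, seeded at 1×10^4 cells/well and incubated overnight at 37 °C. Compound was then added for 15 h. MTT (5 mg/mL stock) was incubated 4 h at 37 °C, formazan dissolved in DMSO, and absorbance read at 570 nm.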

[9] = target: T1, Retinoic acid receptor RXR-alpha (Homo sapiens); assay: Activation of RXRalpha in human KM12C cells assessed as reduction in Cdc2 protein expression at 25 to 50 uM incubated for 15 hrs in presence of RXRalpha shRNA by Western blot analysis; assay type: cell-based
[10] = target: T1, Retinoic acid receptor RXR-alpha (Homo sapiens); assay: Activation of RXRalpha in human KM12C cells assessed as reduction in Cdc2 mRNA expression at 25 to 50 uM incubated for 15 hrs in presence of RXRalpha shRNA by real-time PCR analysis; assay type: cell-based
[11] = target: T1, Retinoic acid receptor RXR-alpha (Homo sapiens); assay: Activation of RXRalpha in human KM12C cells assessed as reduction in c-Myc protein expression at 25 to 50 uM incubated for 15 hrs in presence of RXRalpha shRNA by Western blot analysis; assay type: cell-based
[12] = target: T1, Retinoic acid receptor RXR-alpha (Homo sapiens); assay: Activation of RXRalpha in human KM12C cells assessed as reduction in c-Myc mRNA expression at 25 to 50 uM incubated for 15 hrs in presence of RXRalpha shRNA by real-time PCR analysis; assay type: cell-based
[13] = Hepatotoxicity in BALB/c mouse xenografted with human KM12C cells assessed as induction of hepatocellular morphology damage at 100 mg/kg, ig dosed daily for 15 days by H and E staining; assay type: toxicity, organism-based; details: in vivo, po, 360 h
[14] = Hepatotoxicity in BALB/c mouse xenografted with human KM12C cells assessed as induction of necrotic hepatocytes at 100 mg/kg, ig dosed daily for 15 days by H and E staining; assay type: toxicity, organism-based; details: in vivo, po, 360 h
[15] = Hepatotoxicity in BALB/c mouse xenografted with human KM12C cells assessed as induction of hepatomegaly by measuring body weight ratio at 100 mg/kg, ig dosed daily for 15 days; assay type: toxicity, organism-based; details: in vivo, po, 360 h
[16] = Toxicity in human HIEC6 cells assessed a reduction in cell viability at 6.25 to 100 uM incubated for 15 hrs by MTT assay; assay type: cell-based
Outline: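 HIEC-6 cells grown in MEM with 4% FBS, HEPES, GlutaMAX and 10 ng/mL EGF. MEF cells grown in DMEM high glucose with 10% FBS. Cells plated at 1×10⁴ per well and treated with a concentration series for 15 h. Viability read by MTT: 4 h at 37 °C, DMSO solubilization, absorbance at 570 nm.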

COc1ccc2c(c1)CC[n+]1cc3c(OC)cccc3cc1-2.[Cl-]
inhibition [1]: Active
inhibition [2]: Active
Activity [3]: Active
Activity [4]: Active
Activity [5]: Active
Activity [6]: Active
Activity [7]: Active
inhibition [8]: inactive
Activity [9]: inactive
Activity [10]: inactive
Activity [11]: inactive
Activity [12]: inactive
Activity [13]: Non-Toxic
Activity [14]: Non-Toxic
Activity [15]: Non-Toxic
Activity [16]: Non-Toxic
